# Bioassay records from PubChem.
# Compounds with a hit are over-represented: about 0.79% of the library has one in this group of screens.
# mIAP block = mouse IAP inhibition | purified mouse IAP, CDP-Star luminescence, 30 min | inhibition, % at 10 µM | 330,000 tested, 0.2% active;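 active means inhibition of at least 40% at 10 µM in the primary screen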
# hIAP act = increases human intestinal alkaline phosphatase activity. AID 2524. 330,000 tested, 0.16% active. activation factor at 10 µM. P09923. purified human IAP, CDP-Star luminescence, 30 min; active compounds read high; 1 = vehicle-only enzyme, 0 = enzyme-free background;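 active means activation factor of the enzyme at least 2-fold when tested at 20 µM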
# Target sequence (P09923 whole entry, looked up): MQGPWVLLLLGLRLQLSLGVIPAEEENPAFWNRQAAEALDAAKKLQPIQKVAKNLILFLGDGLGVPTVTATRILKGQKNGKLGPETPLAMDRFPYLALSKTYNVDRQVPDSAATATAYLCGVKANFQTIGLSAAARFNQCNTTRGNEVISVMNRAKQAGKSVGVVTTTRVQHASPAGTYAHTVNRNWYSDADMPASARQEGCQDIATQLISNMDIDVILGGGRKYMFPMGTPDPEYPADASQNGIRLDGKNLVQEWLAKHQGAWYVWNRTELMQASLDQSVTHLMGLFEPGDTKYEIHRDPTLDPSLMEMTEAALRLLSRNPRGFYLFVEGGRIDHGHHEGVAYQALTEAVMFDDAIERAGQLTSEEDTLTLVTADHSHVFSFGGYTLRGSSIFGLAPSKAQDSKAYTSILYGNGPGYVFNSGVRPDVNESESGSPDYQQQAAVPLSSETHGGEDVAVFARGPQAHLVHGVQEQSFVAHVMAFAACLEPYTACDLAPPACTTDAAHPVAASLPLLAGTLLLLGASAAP
# mIAP act = mouse IAP activation; muIAP, CDP-Star luminescence, 30 min; active compounds read high; 1 = vehicle-only enzyme signal, 0 = enzyme-free wells; activation factor at 10 µM; 330,000 tested, 0.24% active;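 active means activation factor of at least 2 at 20 µM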
#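 System: mouse IAP enzyme. Reagent: CDP-Star chemiluminescent phosphatase substrate. Benchmarks: DMSO wells, no-enzyme wells. Times: 30 min enzyme-substrate-compound incubation at room temperature. Detection: luminescence from enzymatic CDP-Star hydrolysis. Doses: test compounds delivered from DMSO solution.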
# bIAP act = intestinal alkaline phosphatase (bovine) activation; 200,000 tested, 0.17% active; purified bovine IAP, CDP-star luminescence, 30 min; active compounds read high; fold of DMSO-control signal, blank-subtracted; activation factor at 20 µM; AID 1016;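 active means activation factor of 2 or more at 20 µM, a signal rise over negative controls twice the positive control's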
# bIAP inhibitor = blocks bovine intestinal alkaline phosphatase activity; purified bovine IAP, CDP-star luminescence, 30 min; inhibition, % at 20 µM; 190,000 tested, under 10 active; AID 1019;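 active means over 50% inhibition of intestinal alkaline phosphatase at 20 µM in the single-dose screen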
#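 System: purified bovine intestinal alkaline phosphatase (IAP) enzyme; Input: IAP diluted 1/65,000,000 in the well; Measured by: CDP-star luminescence signal; Compound dosing: 20 µM single dose; Incubation: 30 min reaction at room temperature.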
# hIAP block = blocks human intestinal alkaline phosphatase; P09923; purified IAP, CDP-Star luminescence, 30 min; inhibition, % at 10 µM; 330,000 tested, 0.12% active;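 active means inhibition reaching a set limit with compound at 10 µM in the primary screen, cut at about 35% in these data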
# hIAP act conf = human IAP activation confirmation; shares compounds with hIAP act; activation (%Activity, negative = activation), % at 8.3 µM; 880 tested, 10% active; AID 434926; purified IAP, CDP-Star luminescence, 30 min; active compounds read low;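 active means at least twofold enzyme activation in any of six single-dose repeats, which the averaged readout prints as negative percent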
# Numbers stand for hits; 0 = inactive; - = no result given.
SMILES,mIAP block,hIAP act,mIAP act,bIAP act,bIAP inhibitor,hIAP block,hIAP act conf
Cc1cc(=O)n2[nH]c(-c3ccc(F)cc3)cc2n1,0,0,0,0,0,0,-
CC(C)(C)c1ccc(COC(=O)Nc2ccc(F)cc2)cc1,0,0,0,0,0,0,-
CSc1ccccc1NC(=S)NCc1ccc(Cl)cc1,0,0,0,-,-,40,0
COc1ccc(CNC(=O)COC(=O)CN2C(=O)NC3(CCCC3)C2=O)cc1,0,0,0,-,-,0,-
CC(C)CN(C(=O)CCNC(=O)c1ccc(Cl)cc1)C1CCS(=O)(=O)C1 (configuration not stated),0,0,0,-,-,0,-
CCN(CC)CCN=C1CCCc2ccccc2N1,0,0,0,0,0,52,0
CCN(CC)S(=O)(=O)c1ccc(C(=O)Nc2cccc(C)c2)cc1,0,0,0,0,0,0,-
CC1=CN(S(=O)(=O)c2ccc(C)cc2)C[C@@H]2[C@H]3CC[C@H](C3)[C@H]12,0,-,0,-,-,-,-
Nc1ncnc2c1nc(Sc1ccc(Cl)cc1)n2[C@@H]1O[C@@H]2COP(=O)(O)O[C@H]2[C@H]1O,0,0,0,-,-,0,-
Cc1cc(OCC(=O)NCc2ccccn2)c2c(C)c(Cc3ccccc3)c(=O)oc2c1,0,0,0,-,-,0,-
COc1ccc(OC(=O)c2cccnc2)cc1,0,0,0,0,0,41,0
N#CC1=C(N)Oc2cc(O)ccc2C1c1ccc(Br)s1 (configuration not stated),0,0,0,-,-,0,-
COc1ccc(CCNC(=O)c2cc(-c3cc(Cl)ccc3O)n[nH]2)cc1OC,0,2.3,0,-,-,0,0
Cc1ccccc1S(=O)(=O)NNC(=O)C(=O)NNc1ccccn1,0,3.1,0,0,0,0,0
Cc1ccccc1N1CCN(C(=O)c2ccccc2NC(=O)/C=C\C(=O)O)CC1,0,0,0,0,0,37,0
O=C(CN1C(=O)C(=O)N(C2CCCC2)C1=O)Nc1ccc(OC(F)F)cc1,0,0,0,-,-,0,-
O=C(CSc1ncn[nH]1)NCCc1ccccc1,0,2.6,0,0,0,0,-113
Cc1nc(-c2ccc(S(=O)(=O)Oc3ccc(Cl)cc3Cl)s2)cs1,0,0,0,-,-,0,-
CCCn1c(N/N=C(C)\C=C\c2ccccc2)nc2c1c(=O)[nH]c(=O)n2C,0,2.3,0,2,0,0,0
Cc1ccc(NC(=O)CCC(=O)c2ccc(F)cc2)cc1Cl,0,0,0,0,0,0,-
COC(=O)C(N)Cc1ccc(O)c(O)c1 (configuration not stated),0,0,0,0,0,0,-
Cc1ccc(C2(C)NC(=O)N(CC(=O)Nc3ccc(S(=O)(=O)Nc4nccs4)cc3)C2=O)cc1 (configuration not stated),0,0,0,-,-,0,-
CC(Sc1ccc(Cl)cc1)C(=O)NNC(=O)c1ccccc1O (configuration not stated),0,2.5,0,-,-,0,0
COc1ccccc1/C=c1\sc2nc(-c3ccccc3OC)nn2c1=O,0,0,0,0,0,0,-
Cc1nc2c3cnn(-c4ccc(C)c(C)c4)c3ncn2n1,0,0,0,0,0,74,0
SMILES,mIAP block,hIAP act,mIAP act,bIAP act,bIAP inhibitor,hIAP block,hIAP act conf
FC(F)Oc1ccc(NC(=S)NCc2ccccc2)cc1,0,0,0,0,0,0,-
Cc1ccc(OCCNS(=O)(=O)c2ccc(N3CCCC3=O)cc2)cc1,0,0,0,0,0,36,0
CC(C)Oc1ccc(CNC(=S)Nc2ccccc2)cc1Cl,0,0,0,-,-,0,-
CSCCC(NC(=O)c1ccccc1Br)C(=O)NNC(=O)c1csc(N2CCOCC2)n1 (configuration not stated),0,2.1,0,-,-,0,0
O=C(NNC(=O)c1cc(Br)ccc1O)c1csc(N2CCOCC2)n1,0,2.4,0,-,-,0,0
C[C@H](CO)N1C[C@H](C)[C@@H](CN(C)Cc2ccc3c(c2)OCO3)Oc2ccc(NS(C)(=O)=O)cc2C1=O,0,0,0,-,-,0,-
CC(=O)CCc1ccc(Oc2nc(-c3cccnc3)nc3ccccc23)cc1,0,0,0,0,0,36,0
Cc1ccc(-n2ncc3c(NNC(=O)c4ccco4)ncnc32)cc1C,0,2.5,0,-,-,0,0
CCCn1c(/C=C/c2ccccc2)nc2ccccc21,0,3.1,0,0,0,0,0
COc1ccccc1CCNC(=O)C1CCN(c2nnc(C)c3c(C)n(-c4ccc(C)cc4)nc23)CC1,0,2.3,0,-,-,0,0
Cc1cc2nc3s/c(=C/c4ccc(-c5ccccc5C(=O)O)o4)c(=O)n3c2cc1C,0,0,0,-,-,0,-
CC(C)(C)OC(=O)NN1CC(=O)N2Cc3ccccc3C[C@@H]2C1=O,0,0,0,-,-,0,-
COc1cc(/C=C/C(=O)c2ccc(C)c([N+](=O)[O-])c2)cc(OC)c1O,0,0,0,0,0,47,0
O=C(NCCCCNC(=O)c1ccccc1F)c1ccccc1F,0,0,0,-,-,37,0
C/C(=N\O)C1CCCCC1,0,0,0,-,-,0,-
CCN(CC(=O)Nc1ccc(OC)cc1)C(=O)c1ccc2c(c1)NC(=O)CS2,0,0,0,-,-,0,-
O=C(O)CCN1C(=O)/C(=C/c2ccc(-c3nc4ccccc4s3)o2)SC1=S,0,0,0,0,0,0,-
CC(C)NC(=O)Nc1ccc2c(c1)C(=O)N([C@H](C)CO)C[C@H](C)[C@@H](CN(C)C(=O)NC1CCCCC1)O2,0,0,0,-,-,0,-
Cc1ccc(NC(=O)CCS(=O)(=O)c2cc3c(cc2Cl)NC(=O)CO3)cc1,0,0,0,-,-,37,0
COc1ccc(S(=O)(=O)NCC2(N3CCOCC3)CCCCC2)cc1OC,0,0,0,-,-,0,-
Cc1cccc(CN2CCC(C(=O)Nc3cccc(-c4cccc(F)c4)c3)CC2)n1,0,0,0,-,-,0,-
COc1ccc(O)c(/C=N/NC(=O)c2cccc(N3CCCC3=O)c2)c1,0,2,0,-,-,0,0
O=C(N/N=C/c1cccs1)c1cc(-c2ccc(Cl)s2)[nH]n1,0,2,0,-,-,0,0
C#CC(CC)(CC)NC(=O)Nc1ccccc1C(=O)OC,0,0,0,0,0,39,0
CCCNC(=S)NNC(=O)c1cc(C2CC2)nc2ccccc12,0,2.2,0,-,-,0,0
Cc1cccc(OCC(=O)Nc2ccncc2)c1C,0,0,0,-,-,0,-
Cc1cccc(OCC(=O)Nc2cccc(O)c2)c1,0,2.2,0,0,0,0,0
